Target: Metabotropic glutamate receptor 1 (Homo sapiens, UniProt Q13255)
Assay: Negative allosteric modulation of human mGlu1 receptor expressed in HEK293A TREx cells assessed as calcium flux after 45 mins
Procedure, shortened: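 HEK293A TREx cells stably expressing human mGlu1 were induced overnight with 50 ng/mL tetracycline at 37 °C. Ten-point 1:3 compound series were added for 2.3 min, then an EC20 of glutamate, then an EC80 of glutamate 1.9 min later. Ca2+ flux was read for 1.7 min. Values are the average of n ≥ 3.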

Metabotropic glutamate receptor 1, sequence (Q13255 whole entry): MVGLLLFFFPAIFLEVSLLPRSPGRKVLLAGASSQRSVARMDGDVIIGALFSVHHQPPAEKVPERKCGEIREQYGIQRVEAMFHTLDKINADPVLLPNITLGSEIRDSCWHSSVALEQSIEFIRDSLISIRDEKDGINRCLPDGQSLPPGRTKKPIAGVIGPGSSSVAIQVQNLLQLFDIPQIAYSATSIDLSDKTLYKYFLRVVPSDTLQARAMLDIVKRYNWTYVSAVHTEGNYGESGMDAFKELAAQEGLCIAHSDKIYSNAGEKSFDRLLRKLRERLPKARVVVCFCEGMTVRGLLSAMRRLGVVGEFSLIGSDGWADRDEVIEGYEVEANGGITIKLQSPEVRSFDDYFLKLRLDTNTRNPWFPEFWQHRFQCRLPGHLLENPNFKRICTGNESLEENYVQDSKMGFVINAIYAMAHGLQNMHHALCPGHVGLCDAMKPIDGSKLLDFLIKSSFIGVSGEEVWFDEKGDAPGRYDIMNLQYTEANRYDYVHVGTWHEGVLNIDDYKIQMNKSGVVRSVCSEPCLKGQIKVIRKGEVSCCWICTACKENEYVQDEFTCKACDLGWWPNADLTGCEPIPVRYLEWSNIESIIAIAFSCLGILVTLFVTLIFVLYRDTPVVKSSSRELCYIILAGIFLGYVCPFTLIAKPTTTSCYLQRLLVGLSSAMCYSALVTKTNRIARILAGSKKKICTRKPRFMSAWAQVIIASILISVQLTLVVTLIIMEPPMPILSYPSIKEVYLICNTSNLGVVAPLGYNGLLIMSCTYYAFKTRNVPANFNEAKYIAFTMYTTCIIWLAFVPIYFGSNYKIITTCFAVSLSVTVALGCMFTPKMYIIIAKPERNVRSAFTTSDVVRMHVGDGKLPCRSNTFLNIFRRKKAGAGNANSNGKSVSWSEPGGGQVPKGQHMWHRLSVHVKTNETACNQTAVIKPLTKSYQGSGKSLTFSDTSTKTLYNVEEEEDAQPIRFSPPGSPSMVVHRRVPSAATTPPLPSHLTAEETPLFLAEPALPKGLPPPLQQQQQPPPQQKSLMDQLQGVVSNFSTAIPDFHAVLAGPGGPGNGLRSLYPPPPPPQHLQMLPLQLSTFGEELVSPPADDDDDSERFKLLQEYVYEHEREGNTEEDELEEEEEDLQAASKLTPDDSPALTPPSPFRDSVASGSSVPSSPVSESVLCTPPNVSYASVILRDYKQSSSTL

| Compound | IC50 |
| --- | --- |
| CC(C)(C)CC(=O)N1C[C@@H]2CN(c3ccccn3)C[C@@H]2C1 | > 31.6 µM |
| CC(C)(C)C(=O)N1C[C@@H]2CN(c3ccccn3)C[C@@H]2C1 | > 31.6 µM |

Reference: BindingDB's records for doi:10.1016/j.bmcl.2013.07.029 (Vanderbilt University Medical Center, 2013)
